Test results as given in ChEMBL document CHEMBL3860025, “Antiproliferative and Anti-inflammatory Withanolides from Physalis angulata” (J Nat Prod, 2016).

Columns and labels:
[1] = Antiproliferative activity against human 786-0 cells assessed as inhibition of cell viability after 48 hrs by MTT reduction assay; type: functional, cell-based; conditions: 786-0, 48 h
Method in brief: (§1)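 Cells grown in RPMI-1640 or EMEM with 10% FBS at 37 °C under 5% CO2. Seeded at 1 × 10^4 cells/well for 12 h, then exposed to a range of compound concentrations for 48 h. Viability read by MTT reduction. 5-Fluorouracil was the positive control. Each assay was repeated three times, and IC50 reported as mean ± SD.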

[2] = Antiproliferative activity against human 22Rv1 cells assessed as inhibition of cell viability after 48 hrs by MTT reduction assay; type: functional, cell-based, CWR22R; conditions: 22Rv1, 48 h; method in brief: as §1
[3] = Antiproliferative activity against human A375-S2 cells assessed as inhibition of cell viability after 48 hrs by MTT reduction assay; type: functional, cell-based; conditions: A375-S2, 48 h; method in brief: as §1
[4] = Antiproliferative activity against human C4-2B cells assessed as inhibition of cell viability after 48 hrs by MTT reduction assay; type: functional, cell-based; conditions: LNCaP C4-2B; method in brief: as §1
[5] = Antiinflammatory activity in mouse RAW264.7 cells assessed as inhibition of LPS-induced nitric oxide production after 24 hrs by Griess assay; type: functional, cell-based; conditions: RAW264.7, 24 h
Method in brief: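 RAW 264.7 macrophages seeded at 1 × 10^6 cells/well, then incubated 24 h at 37 °C with LPS (1 μg/mL), with or without test compounds. NO measured by Griess reagent (0.1% N-(1-naphthyl)ethylenediamine plus 1% sulfanilamide in 5% H3PO4), absorbance at 540 nm. NO concentration and inhibition rate calculated from a standard curve. Hydrocortisone served as positive control.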

[6] = Antiproliferative activity against human ACHN cells assessed as inhibition of cell viability after 48 hrs by MTT reduction assay; type: functional, cell-based; method in brief: as §1
[7] = Antiproliferative activity against human A498 cells assessed as inhibition of cell viability after 48 hrs by MTT reduction assay; type: functional, cell-based; conditions: A498, 48 h; method in brief: as §1

| Compound | IC50 [1] [µM] | IC50 [2] [µM] | IC50 [3] [µM] | IC50 [4] [µM] | IC50 [5] [µM] | IC50 [6] [µM] | IC50 [7] [µM] |
| --- | --- | --- | --- | --- | --- | --- | --- |
| CC(=O)O[C@H]1C=C([C@H](C)[C@H]2CC(C)=C(C)C(=O)O2)[C@@]2(C)CC[C@H]3[C@@H](C[C@@H](O)[C@@]4(O)CC=CC(=O)[C@]34C)[C@]12O | > 10 | > 10 | > 10 | > 10 | 64.1 | > 10 | > 10 |
| CC1=C(C)C(=O)O[C@@H]([C@@H](C)C2=C[C@H](O)[C@]3(O)[C@@H]4C[C@@H](O)[C@@]5(O)CC=CC(=O)[C@]5(C)[C@H]4CC[C@]23C)C1 | > 10 | > 10 | > 10 | > 10 | 36.5 | > 10 | > 10 |
| CO[C@]12CC=CC(=O)[C@]1(C)[C@H]1CC[C@]3(C)C([C@H](C)[C@H]4CC(C)=C(C)C(=O)O4)=C[C@H](OC(C)=O)[C@]3(O)[C@@H]1C[C@H]2O | > 10 | > 10 | > 10 | > 10 | 44.6 | > 10 | > 10 |
| CC(=O)O[C@H]1C[C@H]([C@H](C)[C@H]2CC(C)=C(C)C(=O)O2)[C@@]2(C)CC[C@H]3[C@@H](C[C@H]4O[C@]45CC=CC(=O)[C@]35C)[C@@]12O | 0.39 | 0.9 | 7.43 | 0.49 | 1.36 | 0.73 | 0.71 |
| CC(=O)O[C@H]1C[C@H]([C@H](C)[C@H]2CC(C)=C(C)C(=O)O2)[C@@]2(C)CC[C@H]3[C@@H](C[C@@H](O)[C@@]4(O)CC=CC(=O)[C@]34C)[C@@]12O | > 10 | > 10 | > 10 | > 10 | 43.8 | > 10 | > 10 |
| CO[C@@H]1C=C([C@H](C)[C@H]2CC(C)=C(C)C(=O)O2)[C@@]2(C)CC[C@H]3[C@@H](C[C@@H](O)[C@@]4(O)CC=CC(=O)[C@]34C)[C@@]12O | > 10 | > 10 | > 10 | > 10 | 18.7 | > 10 | > 10 |
| CC(=O)O[C@H]1C=C([C@H](C)[C@H]2CC(C)=C(C)C(=O)O2)[C@@]2(C)CC[C@H]3[C@@H](C[C@H](O)[C@]4(O)CC=CC(=O)[C@]34C)[C@@]12O | > 10 | > 10 | > 10 | > 10 | 11.6 | > 10 | > 10 |
| CC1=C(C)C(=O)O[C@@H]([C@](C)(O)[C@H]2C[C@H](O)[C@H]3[C@@H]4C[C@@H](O)[C@@]5(O)CC=CC(=O)[C@]5(C)[C@H]4CC[C@@]32C)C1 | > 10 | > 10 | > 10 | > 10 | 71.7 | > 10 | > 10 |
| CC(=O)O[C@H]1C[C@H]([C@H](C)[C@H]2CC(C)=C(C)C(=O)O2)[C@@]2(C)CC[C@H]3[C@@H](C[C@@H](O)[C@@]4(O)CC=CC(=O)[C@]34C)[C@H]12 | > 10 | 11.6 | > 10 | > 10 | 17.6 | > 10 | > 10 |
| CC1=C(C)C(=O)O[C@@H]([C@@H](C)C2=C[C@@H](O)[C@]3(O)[C@@H]4C[C@@H](O)[C@@]5(O)CC=CC(=O)[C@]5(C)[C@H]4CC[C@]23C)C1 | > 10 | > 10 | > 10 | > 10 | 38.2 | > 10 | > 10 |
| CC1=C(C)C(=O)O[C@@H]([C@@H](C)[C@]23O[C@H]2[C@H](O)[C@]2(O)[C@@H]4C[C@@H](O)[C@@]5(O)CC=CC(=O)[C@]5(C)[C@H]4CC[C@@]23C)C1 | > 10 | > 10 | > 10 | > 10 | > 100 | > 10 | > 10 |
| CO[C@]12CC=CC(=O)[C@]1(C)[C@H]1CC[C@@]3(C)[C@@](O)([C@@H]1C[C@H]2O)[C@@H](OC(C)=O)[C@@H]1O[C@@]13[C@H](C)[C@H]1CC(C)=C(C)C(=O)O1 | > 10 | > 10 | > 10 | > 10 | 6.36 | > 10 | > 10 |
